Data on 10 molecules can be found in ChEMBL document CHEMBL3352130, “Bioactive clerodane diterpenoids from the twigs of Casearia balansae” (J Nat Prod, 2014).

The structures appear in SMILES notation. Converted amounts (≈) assume the structure as drawn. The source made the active and inactive calls. The rule behind the calls is not given here.

The test system of test [1] is PC-12. The test is described as follows: Induction of neurite outgrowth in rat PC12 cells incubated for 96 hrs by phase contrast microscopy. Type of test: functional, cell-based. In outline:
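PC12 cells grown at 37 °C in DMEM with 5% FBS and 5% horse serum, then dissociated with 1 mM EGTA in PBS for 15 min. Seeded at 3 × 10^4 cells/well on poly-L-lysine. After 24 h, switched to 1% FBS/1% HS with test compounds at various concentrations and no NGF, for 96 h. NGF 100 ng/mL served as positive control. Neurite-bearing cells: process ≥ cell-body diameter, as % of ≥100 cells × 3 fields × 6 wells. Triplicate.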

Test [2] deals with PC-12. In words: Stimulation of NGF-mediated neurite outgrowth in rat PC12 cells incubated for 96 hrs by phase contrast microscopy. Format: functional, cell-based. Particulars: for EC50: PC-12, 96 h. In outline:
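PC12 cells cultured and dissociated with EGTA as above, then plated on poly-L-lysine at 3 × 10^4 cells/well. After 24 h, exposed for 96 h to 20 ng/mL NGF plus graded compound concentrations in 1% FBS/1% HS. Phase-contrast count of cells with neurites ≥ soma diameter, as % of ≥100 cells per field (3 fields/well, 6 wells/sample). Triplicate runs. EC50 from linear or nonlinear concentration–response regression.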

The term EC50 denotes the concentration that produces a half-maximal response. High values mean a need for much substance, low ones an effect from little substance. In the case of `C=CC(=C)CC[C@]1(C)[C@H](C)C[C@H](OC)[C@@]23C(=CC(=O)C[C@@H]12)[C@@H](OC(C)=O)O[C@H]3OC(C)=O`, in the test on PC-12 [1], the outcome was inactive. Besides, in the test with PC-12 [2], the Activity result was “Dose-dependent effect” and the midpoint of the response, the EC50, lay at 2.5 µg/mL (≈ 5.6 µM).
In the case of `C=CC(=C)CC[C@]1(C)[C@H](C)C[C@H](OC)[C@@]2(C=O)C(C=O)=C[C@H](OC(=O)C(C)CC)C[C@@H]12` (stereo partly specified), the result in the test on PC-12 [1] and with PC-12 [2] was inactive.
For the molecule `C=CC(=C)CC[C@]1(C)[C@H](C)C[C@H](OC)[C@@]23C(=C[C@H](OC(=O)CCC)C[C@@H]12)[C@@H](OC(=O)CCC)O[C@H]3OC(C)=O`, the result with PC-12 [1] was inactive. In the test on PC-12 [2], the Activity result was “Dose-dependent effect” and the midpoint of the response, the EC50, lay at 20.2 µg/mL (≈ 36.9 µM).
`C=CC(=C)CC[C@]1(C)[C@H](C)CC[C@@]23C(=C[C@H](OC(=O)C(C)CC)C[C@@H]12)[C@@H](OC(=O)CCC)O[C@H]3OC(C)=O` (stereo partly specified): the result in the test with PC-12 [1] and in the test with PC-12 [2] was inactive.
For `C=CC(=C)CC[C@]1(C)[C@H](C)C[C@H](OC)[C@@]23C(=C[C@@H](OC(C)=O)C[C@@H]12)[C@@H](OC)O[C@H]3OC(C)=O`, the outcome in the test on PC-12 [1] was inactive. In addition, in the test on PC-12 [2], the Activity entry is “Dose-dependent effect” and the EC50 stood at 2.4 µg/mL (≈ 5.19 µM).
Turning to `C=CC(=C)CC[C@]1(C)[C@H](C)CC[C@@]23C(=CC(=O)C[C@@H]12)[C@@H](OC(=O)CCC)O[C@H]3OC(C)=O`, the outcome in the test on PC-12 [1] and in the test with PC-12 [2] was inactive.
Regarding `C=CC(=C)CC[C@]1(C)[C@H](C)CC[C@@]23[C@H](OC(C)=O)O[C@H](OC(C)=O)[C@@H]2CC(=O)C[C@@H]13`, the outcome in the test on PC-12 [1] and in the test on PC-12 [2] was inactive.
`C=CC(=C)CC[C@]1(C)[C@H]2C[C@H](OC(=O)C(C)CC)C=C3[C@H](OC)O[C@H](OC(C)=O)[C@@]32[C@H](O)C[C@@H]1C` (stereo partly specified) [CASEAMEMBRIN B]: the outcome with PC-12 [1] was inactive. In the test with PC-12 [2], the Activity result is “Dose-dependent effect” and the concentration giving a half-maximal response (EC50) stood at 7.5 µg/mL (≈ 15.3 µM).
As for `C=CC(=C)CC[C@]1(C)[C@H](C)C[C@H](OC)[C@@]23C(=C[C@H](OC(=O)C(C)CC)C[C@@H]12)[C@@H](OC)O[C@H]3OC(C)=O` (stereo partly specified), the result in the test on PC-12 [1] was inactive. For the same molecule, in the test on PC-12 [2], the Activity result was “Dose-dependent effect” and the EC50 turned out to be 4 µg/mL (≈ 7.93 µM).
Consider `C=CC(=C)CC[C@]1(C)[C@H](C)C[C@H](OC)[C@@]23C(=C[C@H](OC(=O)C(C)CC)C[C@@H]12)[C@@H](OC(=O)CCC)O[C@H]3OC(C)=O` (stereo partly specified), for which the outcome with PC-12 [1] was inactive. In the test on PC-12 [2], the Activity result was “Dose-dependent effect” and it took 12.7 µg/mL (≈ 22.6 µM) to reach a half-maximal effect (EC50).
